Test results from ChEMBL document CHEMBL1143386, “Prodrugs of perzinfotel with improved oral bioavailability” (J Med Chem, 2009).

Legend:
[1] = Chemical stability at pH 1 after 24 hrs; format: physicochemical; conditions: buffer, read-out: Stability
Outline: (§1)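 Compound at 0.01 mg/mL final in a 9:1 mix of aqueous buffer (pH 1.0, 4.5, 6.6 or 7.4) or simulated gastric fluid with acetonitrile, held at 37 °C in the autosampler. Injected every 4 h over 24 h onto C8 HPLC. Percent remaining from peak area at 304 nm, corrected by internal standard; products confirmed by LC/MS (-ESI).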

Blood [2] = assay: Biodistribution in Sprague-Dawley rat blood assessed as formation of perzinfotel at 10 mg/kg, po after 0.167 hrs; format: ADME, organism-based; design: dose 10 mg/kg, route oral; conditions: in vivo
Outline: (§2)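 Male Sprague-Dawley rats given [14C]-labelled compound by oral gavage (parent at 30 mg/kg, prodrug at 10 mg/kg). Blood, plasma and brain taken at 0.167, 0.5, 1, 4, 8 and 24 h (n = 3 rats/time point). Total radioactivity measured in each matrix. Metabolite profiles from HPLC with in-line radioactivity detection.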

Plasma [3] = assay: Stability in rat plasma assessed as conversion of benzoic acid [2-(8,9-dioxo-2,6-diaza-bicyclo[5.2.0]non-1(7)-en-2-yl)-ethyl]-hydroxy-phosphinoyloxymethyl ester to perzinfotel after 3 hrs by Lc/MS analysis; format: ADME, cell-free
Outline: (§3)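 Dissolved at 0.05 mg/mL in rat plasma and incubated at 37 °C for 0–24 h. Samples quenched with acetonitrile and centrifuged; supernatant diluted and run on HPLC. Parent and conversion products quantified by peak area at 304 nm, corrected by internal standard, and confirmed by LC/MS. Kinetics fitted to a two-step first-order model.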

[4] = Chemical stability at pH 4.5 after 24 hrs; format: physicochemical; conditions: buffer, read-out: Stability; outline: as §1
Brain [5] = assay: Biodistribution in Sprague-Dawley rat brain assessed as formation of perzinfotel at 10 mg/kg, po after 0.5 hrs; format: ADME, organism-based; design: dose 10 mg/kg, route oral; conditions: in vivo; outline: as §2
[6] = Chemical stability at pH 1 after 8 hrs; format: physicochemical; conditions: buffer, read-out: Stability; outline: as §1
[7] = Chemical stability in simulated intestinal bile fluid after 16 hrs; format: physicochemical; conditions: read-out: Stability
Outline: (§4)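 Compound taken up in 9:1 simulated intestinal bile fluid:acetonitrile at a final 0.01 mg/mL, held in a 37 °C autosampler. HPLC injections every 4 h over 24 h. Percent remaining taken from peak area at 304 nm, corrected by internal standard. Products identified by LC/MS (-ESI).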

[8] = Chemical stability at pH 6.6 after 24 hrs; format: physicochemical; conditions: buffer, read-out: Stability; outline: as §1
Plasma [9] = assay: Biodistribution in Sprague-Dawley rat plasma assessed as formation of perzinfotel at 10 mg/kg, po after 0.5 hrs; format: ADME, organism-based; design: dose 10 mg/kg, route oral; conditions: in vivo; outline: as §2
[10] = Chemical stability at pH 6.6 after 8 hrs; format: physicochemical; conditions: buffer, read-out: Stability; outline: as §1
Glutamate NMDA receptor = assay: Displacement of [3H]CGP-39653 from rat brain NMDA receptor
Outline: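 Competitive displacement of [3H]CGP-39653 at the NMDA recognition site, using rat whole-brain membranes.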

[11] = Chemical stability at pH 4.5 after 4 hrs; format: physicochemical; conditions: buffer, read-out: Stability; outline: as §1
[12] = Chemical stability in simulated gastric fluid after 8 hrs; format: physicochemical; conditions: read-out: Stability; outline: as §1
[13] = Chemical stability at pH 1 after 16 hrs; format: physicochemical; conditions: buffer, read-out: Stability; outline: as §1
[14] = Chemical stability at pH 7.4 after 24 hrs; format: physicochemical; conditions: buffer, read-out: Stability; outline: as §1
[15] = Chemical stability at pH 4.5 after 12 hrs; format: physicochemical; conditions: buffer, read-out: Stability; outline: as §1
[16] = Chemical stability at pH 4.5 after 20 hrs; format: physicochemical; conditions: buffer, read-out: Stability; outline: as §1
[17] = Chemical stability at pH 1 after 4 hrs; format: physicochemical; conditions: buffer, read-out: Stability; outline: as §1
[18] = Chemical stability at pH 7.4 after 8 hrs; format: physicochemical; conditions: buffer, read-out: Stability; outline: as §1
[19] = Chemical stability at pH 1 after 12 hrs; format: physicochemical; conditions: buffer, read-out: Stability; outline: as §1
[20] = Chemical stability at pH 4.5 after 16 hrs; format: physicochemical; conditions: buffer, read-out: Stability; outline: as §1
[21] = biological target: Glutamate NMDA receptor (Rattus norvegicus) (UniProt P35439+Q00959+Q00960+Q00961+Q62645+Q8VHN2+Q9R1M7); assay: Antagonist activity at rat brain NMDA receptor assessed as inhibition of glutamate-induced [3H]TCP binding at 300 uM
Outline: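 Functional NMDA antagonism was measured as inhibition of glutamate-stimulated [3H]-TCP binding to rat whole-brain membranes. The value is percent inhibition at a single concentration.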

[22] = Chemical stability in simulated intestinal bile fluid after 12 hrs; format: physicochemical; conditions: read-out: Stability
Outline: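 Compound at 0.01 mg/mL final in a 9:1 mix of simulated intestinal bile fluid and acetonitrile at 37 °C. Fed-state medium pH 5.5 with 10 mM sodium taurocholate; fasted-state medium pH 6.0 with 1 mM. Sampled every 4 h to 24 h by HPLC. Percent remaining from 304 nm peak area, corrected by internal standard.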

[23] = Chemical stability at pH 6.6 after 20 hrs; format: physicochemical; conditions: buffer, read-out: Stability; outline: as §1
[24] = Chemical stability in simulated gastric fluid after 16 hrs; format: physicochemical; conditions: read-out: Stability; outline: as §1
[25] = Chemical stability in simulated gastric fluid after 20 hrs; format: physicochemical; conditions: read-out: Stability; outline: as §1
[26] = Chemical stability in simulated gastric fluid after 12 hrs; format: physicochemical; conditions: read-out: Stability; outline: as §1
[27] = Chemical stability at pH 7.4 after 12 hrs; format: physicochemical; conditions: buffer, read-out: Stability; outline: as §1
[28] = Half life in pH 8.5 buffer assessed as loss of 3-{2[8,9-Dioxo-2,6-diazabicyclo[5.2.0-[non-1(7)-en-2-yl}-3-oxido-7-oxo-7-phenyl-2,4,6-trioxa-3-phosphahept-1-yl Benzoate; format: physicochemical
Outline: (§5)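 Compound at a final 0.01 mg/mL in 9:1 pH 8.5 buffer or simulated intestinal fluid:acetonitrile, 37 °C. HPLC injections every 4 h over 24 h, with peak area at 304 nm corrected by internal standard and identities confirmed by LC/MS. Conversion kinetics fitted to a two-step first-order model to give rate constants, half-lives and Tmax of the hemiester.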

[29] = Half life in Sprague-Dawley rat plasma assessed as loss of 3-{2[8,9-Dioxo-2,6-diazabicyclo[5.2.0-[non-1(7)-en-2-yl}-3-oxido-7-oxo-7-phenyl-2,4,6-trioxa-3-phosphahept-1-yl Benzoate; format: ADME; outline: as §3
[30] = Chemical stability at pH 7.4 after 16 hrs; format: physicochemical; conditions: buffer, read-out: Stability; outline: as §1
[31] = Chemical stability in simulated intestinal bile fluid after 4 hrs; format: physicochemical; conditions: read-out: Stability; outline: as §4
[32] = Chemical stability at pH 6.6 after 16 hrs; format: physicochemical; conditions: buffer, read-out: Stability; outline: as §1
[33] = Half life in simulated intestinal fluid assessed as loss of 3-{2[8,9-Dioxo-2,6-diazabicyclo[5.2.0-[non-1(7)-en-2-yl}-3-oxido-7-oxo-7-phenyl-2,4,6-trioxa-3-phosphahept-1-yl Benzoate; format: physicochemical; outline: as §5
[34] = Chemical stability at pH 1 after 20 hrs; format: physicochemical; conditions: buffer, read-out: Stability; outline: as §1
Blood [35] = assay: Biodistribution in Sprague-Dawley rat blood assessed as formation of perzinfotel at 10 mg/kg, po after 0.5 hrs; format: ADME, organism-based; design: dose 10 mg/kg, route oral; conditions: in vivo; outline: as §2
[36] = Chemical stability at pH 6.6 after 4 hrs; format: physicochemical; conditions: buffer, read-out: Stability; outline: as §1
[37] = Chemical stability in simulated intestinal bile fluid after 20 hrs; format: physicochemical; conditions: read-out: Stability; outline: as §4
[38] = Chemical stability in simulated gastric fluid after 24 hrs; format: physicochemical; conditions: read-out: Stability; outline: as §1
[39] = Chemical stability at pH 4.5 after 8 hrs; format: physicochemical; conditions: buffer, read-out: Stability; outline: as §1
[40] = Chemical stability at pH 6.6 after 12 hrs; format: physicochemical; conditions: buffer, read-out: Stability; outline: as §1
[41] = Chemical stability in simulated intestinal bile fluid after 8 hrs; format: physicochemical; conditions: read-out: Stability; outline: as §4
[42] = Chemical stability at pH 7.4 after 4 hrs; format: physicochemical; conditions: buffer, read-out: Stability; outline: as §1
Brain [43] = assay: Biodistribution in Sprague-Dawley rat brain assessed as formation of perzinfotel at 10 mg/kg, po after 0.167 hrs; format: ADME, organism-based; design: dose 10 mg/kg, route oral; conditions: in vivo; outline: as §2
[44] = Chemical stability in simulated intestinal bile fluid after 24 hrs; format: physicochemical; conditions: read-out: Stability; outline: as §4
[45] = Chemical stability in simulated gastric fluid after 4 hrs; format: physicochemical; conditions: read-out: Stability; outline: as §1
Rattus norvegicus = organism: Rattus norvegicus; assay: Antinociceptive activity in Sprague-Dawley rat assessed as reversal of PGE2-induced thermal hypersensitivity after 5 hrs; format: functional
Outline: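 Male Sprague-Dawley rats (200-250 g) fasted ~16 h and dosed orally in 2% Tween-80/0.5% methylcellulose (1 mL/kg) 0.5-48 h before intradermal PGE2 (0.1 mg in 50 µL). Tail-withdrawal latency was read 30 min later in water at 34-58 °C, with a 20 s cutoff. T10 from each rat's temperature-effect curve; within-subjects repeated-measures ANOVA, p < 0.05.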

Plasma [46] = assay: Biodistribution in Sprague-Dawley rat plasma assessed as formation of perzinfotel at 10 mg/kg, po after 0.167 hrs; format: ADME, organism-based; design: dose 10 mg/kg, route oral; conditions: in vivo; outline: as §2
[47] = Chemical stability at pH 7.4 after 20 hrs; format: physicochemical; conditions: buffer, read-out: Stability; outline: as §1

Compound O=C(OCOP(=O)(CCN1CCCNc2c1c(=O)c2=O)OCOC(=O)c1ccccc1)c1ccccc1 has a remaining at 24 h [1] of 97.9%, a Drug uptake (Blood [2]) of 88% and a Stability (Plasma [3]) of 90%. For the same compound, the remaining at 24 h [4] was 99.5%, the Drug uptake (Brain [5]) was 98% and the remaining at 8 h [6] was 99.3%. For the same compound, the remaining at 16 h [7] was 98.6%, the remaining at 24 h [8] was 87.4% and the Drug uptake (Plasma [9]) was 98%. The remaining at 8 h [10] was 95.7%, the IC50 (Glutamate NMDA receptor) was 4.2 µM and the remaining at 4 h [11] was 100%. The remaining at 8 h [12] was 99.3%, the remaining at 16 h [13] was 98.5% and the remaining at 24 h [14] was 56.7%. For the same compound, the remaining at 12 h [15] was 99.8%, the remaining at 20 h [16] was 99.5% and the remaining at 4 h [17] was 99.7%. The remaining at 8 h [18] was 83.2%, the remaining at 12 h [19] was 98.9% and the remaining at 16 h [20] was 99.7%. The inhibition [21] was 8%, the remaining at 12 h [22] was 98.6% and the remaining at 20 h [23] was 89.4%. It also gave a remaining at 16 h [24] of 98.7%, a remaining at 20 h [25] of 98.3% and a remaining at 12 h [26] of 99%. For the same compound, the remaining at 12 h [27] was 75.6%, the half-life [28] was 1.84 h and the half-life [29] was < 4.2 min. For the same compound, the remaining at 16 h [30] was 68.7%, the remaining at 4 h [31] was 99.5% and the remaining at 16 h [32] was 91.5%. It also gave a half-life [33] of 3.57 h, a remaining at 20 h [34] of 98% and a Drug uptake (Blood [35]) of 98%. It also gave a remaining at 4 h [36] of 98.1%, a remaining at 20 h [37] of 98.5% and a remaining at 24 h [38] of 98%. For the same compound, the remaining at 8 h [39] was 100%, the remaining at 12 h [40] was 93.7% and the remaining at 8 h [41] was 99.3%. It also gave a remaining at 4 h [42] of 91.6%, a Drug uptake (Brain [43]) of 88% and a remaining at 24 h [44] of 98.1%. For the same compound, the remaining at 4 h [45] was 99.6%, the ED50 (Rattus norvegicus) was 10 mg/kg and the Drug uptake (Plasma [46]) was 88%. It also gave a remaining at 20 h [47] of 62.2%.
